Reference: ChEMBL document CHEMBL4732065 (Eur J Med Chem, 2021)

Key:
Homo sapiens [1] = species: Homo sapiens; assay: Selectivity index, ratio of IC50 for recombinant human CYP1A1 to IC50 for recombinant human CYP1B1
Cytochrome P450 1B1 = biological target: T1, Cytochrome P450 1B1 (Homo sapiens, UniProt Q16678); assay: Inhibition of recombinant human CYP1B1 using 7-ethoxyresorufin as substrate after 35 mins in presence of NADP+ by EROD assay
T1 sequence (Q16678 whole entry): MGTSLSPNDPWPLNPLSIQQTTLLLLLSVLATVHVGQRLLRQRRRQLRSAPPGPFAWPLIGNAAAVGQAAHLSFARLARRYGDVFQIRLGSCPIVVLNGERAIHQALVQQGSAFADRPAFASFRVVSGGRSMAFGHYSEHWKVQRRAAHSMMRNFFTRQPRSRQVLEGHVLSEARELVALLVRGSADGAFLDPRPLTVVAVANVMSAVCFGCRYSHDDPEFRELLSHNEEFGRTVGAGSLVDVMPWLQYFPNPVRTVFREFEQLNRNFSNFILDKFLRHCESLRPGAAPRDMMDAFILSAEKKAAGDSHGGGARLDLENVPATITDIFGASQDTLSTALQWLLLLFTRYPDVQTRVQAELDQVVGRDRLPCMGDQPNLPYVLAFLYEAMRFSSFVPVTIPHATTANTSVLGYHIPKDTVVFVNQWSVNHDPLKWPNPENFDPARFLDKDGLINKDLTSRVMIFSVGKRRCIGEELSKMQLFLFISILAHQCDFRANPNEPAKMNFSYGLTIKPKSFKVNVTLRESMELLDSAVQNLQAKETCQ
Method in brief: (§1)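 Recombinant human CYP1 Supersomes co-expressing P450 reductase; 20 fmol CYP1B1, 10 fmol CYP1A1 or 60 fmol CYP1A2 per well. Incubated at 37 °C (1B1 35 min, 1A1 15 min, 1A2 50 min).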

Cytochrome P450 1A1 = biological target: T2, Cytochrome P450 1A1 (Homo sapiens, UniProt P04798); assay: Inhibition of recombinant human CYP1A1 using 7-ethoxyresorufin as substrate after 15 mins in presence of NADP+ by EROD assay; format: ADME
T2 sequence (P04798 whole entry): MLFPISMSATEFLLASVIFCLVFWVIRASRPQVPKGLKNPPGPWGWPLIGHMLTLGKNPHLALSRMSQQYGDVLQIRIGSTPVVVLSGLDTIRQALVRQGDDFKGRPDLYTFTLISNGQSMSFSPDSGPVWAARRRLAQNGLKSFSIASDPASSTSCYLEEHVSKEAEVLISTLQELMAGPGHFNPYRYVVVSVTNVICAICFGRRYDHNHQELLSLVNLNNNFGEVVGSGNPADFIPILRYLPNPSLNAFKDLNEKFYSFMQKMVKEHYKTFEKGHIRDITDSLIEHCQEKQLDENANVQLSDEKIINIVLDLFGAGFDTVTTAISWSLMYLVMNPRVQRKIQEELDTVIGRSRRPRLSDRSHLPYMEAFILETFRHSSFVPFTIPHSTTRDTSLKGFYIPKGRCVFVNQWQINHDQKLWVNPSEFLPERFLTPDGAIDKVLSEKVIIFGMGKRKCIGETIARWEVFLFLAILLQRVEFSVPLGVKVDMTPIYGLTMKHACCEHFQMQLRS
Method in brief: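 Recombinant human CYP1 Supersomes co-expressing P450 reductase; 20 fmol CYP1B1, 10 fmol CYP1A1 or 60 fmol CYP1A2 per well. Incubated at 37 °C (1B1 35 min, 1A1 15 min, 1A2 50 min). Stopped with cold methanol; fluorescence read at 544/590 nm; triplicates.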

Homo sapiens [2] = species: Homo sapiens; assay: Selectivity index, ratio of IC50 for recombinant human CYP1A2 to IC50 for recombinant human CYP1B1
Cytochrome P450 1A2 = biological target: T3, Cytochrome P450 1A2 (Homo sapiens, UniProt P05177); assay: Inhibition of recombinant human CYP1A2 using 7-ethoxyresorufin as substrate after 50 mins in presence of NADP+ by EROD assay; format: ADME; method in brief: as §1
T3 sequence (P05177 whole entry): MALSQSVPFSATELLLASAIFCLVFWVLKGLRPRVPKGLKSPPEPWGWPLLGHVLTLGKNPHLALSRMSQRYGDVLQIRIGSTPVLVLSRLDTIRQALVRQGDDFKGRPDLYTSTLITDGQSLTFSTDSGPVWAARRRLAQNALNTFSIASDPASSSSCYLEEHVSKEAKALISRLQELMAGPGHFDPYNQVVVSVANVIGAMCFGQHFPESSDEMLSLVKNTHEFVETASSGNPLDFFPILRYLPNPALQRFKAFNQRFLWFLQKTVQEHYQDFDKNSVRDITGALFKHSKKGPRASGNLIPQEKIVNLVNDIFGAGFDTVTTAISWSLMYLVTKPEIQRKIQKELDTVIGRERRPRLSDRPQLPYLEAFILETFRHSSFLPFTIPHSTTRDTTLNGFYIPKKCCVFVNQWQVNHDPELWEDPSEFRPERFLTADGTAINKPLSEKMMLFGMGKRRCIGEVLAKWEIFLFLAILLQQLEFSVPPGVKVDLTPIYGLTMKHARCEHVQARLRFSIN

Row | Ratio IC50 (Homo sapiens [1]) | IC50 (Cytochrome P450 1B1) [nM] | IC50 (Cytochrome P450 1A1) [nM] | Ratio IC50 (Homo sapiens [2]) | IC50 (Cytochrome P450 1A2) [nM] | SMILES
1 | 0.8 | 175 | 137 | > 5.7 | > 1000 | COc1ccc(OC)c2c1c(OC)cc1c(=O)cc(-c3cccnc3N)oc12
2 | 41.8 | 0.93 | 38.9 | 557 | 518 | COc1ccc(OC)c2c1c(OC)cc1c(=O)cc(-c3ccnc(F)c3)oc12
3 | 8.9 | 14.9 | 132 | > 67.1 | > 1000 | COc1ccc(OC)c2c1c(OC)cc1c(=O)cc(-c3cccc(N4CCOCC4)c3)oc12
4 | 2.9 | 30.1 | 85.8 | > 33.2 | > 1000 | COc1ccc(OC)c2c1c(OC)cc1c(=O)cc(-c3cncc(C(=O)O)c3)oc12
5 | 11.5 | 1.2 | 13.8 | 56 | 67.2 | COc1ccc(OC)c2c1c(OC)cc1c(=O)cc(-c3ccco3)oc12
6 | 16.6 | 1.2 | 19.9 | 124 | 148 | COc1ccc(OC)c2c1c(OC)cc1c(=O)cc(-c3cccc(C)n3)oc12
7 | 41.9 | 7.7 | 323 | > 130 | > 1000 | COc1ccc(OC)c2c1c(OC)cc1c(=O)cc(-c3cccc(O)n3)oc12
8 | 118 | 1 | 118 | > 1000 | > 1000 | COc1ccc(OC)c2c1c(OC)cc1c(=O)cc(-c3ccc4ccccc4n3)oc12
9 | 0.9 | 63.9 | 60.7 | 15.1 | 966 | COc1ccc(OC)c2c1c(OC)cc1c(=O)cc(-c3cccnc3Br)oc12
10 | 1.2 | 2.6 | 3.1 | 11.2 | 29.2 | COc1ccc(OC)c2c1c(OC)cc1c(=O)cc(-c3cscn3)oc12
11 | 2.7 | 15.6 | 42.4 | > 64.1 | > 1000 | COc1ccc(OC)c2c1c(OC)cc1c(=O)cc(-c3ccc4[nH]cnc4c3)oc12
12 | 9 | 0.6 | 5.4 | 179 | 108 | COc1ccc(OC)c2c1c(OC)cc1c(=O)cc(-c3ccccn3)oc12
13 |  | > 1000 | > 1000 |  | > 1000 | COc1ccc(OC)c2c1c(OC)cc1c(=O)cc(-c3ccc(N4CCN(C)CC4)cc3)oc12
14 | 33.7 | 1.2 | 40.4 | 166 | 200 | COc1ccc(OC)c2c1c(OC)cc1c(=O)cc(-c3ccncc3)oc12
15 | 8.7 | 6.5 | 56.8 | > 154 | > 1000 | COc1ccc(OC)c2c1c(OC)cc1c(=O)cc(-c3cccc(N)n3)oc12
16 | 7.9 | 10.3 | 80.9 | > 97.1 | > 1000 | COc1ccc(OC)c2c1c(OC)cc1c(=O)cc(-c3cncc(O)c3)oc12
17 | 6.1 | 0.38 | 2.3 | 1760 | 668 | COc1ccc(OC)c2c1c(OC)cc1c(=O)cc(-c3cccc(F)n3)oc12
18 | 0.8 | 2 | 1.6 | > 500 | > 1000 | COc1ccc(OC)c2c1c(OC)cc1c(=O)cc(-c3ccc4[nH]ncc4c3)oc12

Row | Ratio IC50 (Homo sapiens [1]) | IC50 (Cytochrome P450 1B1) [nM] | IC50 (Cytochrome P450 1A1) [nM] | Ratio IC50 (Homo sapiens [2]) | IC50 (Cytochrome P450 1A2) [nM] | SMILES
19 | 83.3 | 1.1 | 91.6 | > 909 | > 1000 | COc1ccc(OC)c2c1c(OC)cc1c(=O)cc(-c3ccnc(Cl)c3)oc12
20 | 1.3 | 24.8 | 31.6 | > 40.3 | > 1000 | COc1ccc(OC)c2c1c(OC)cc1c(=O)cc(-c3ccncc3N)oc12
21 | 7.6 | 1 | 7.6 | 117 | 117 | COc1ccc(OC)c2c1c(OC)cc1c(=O)cc(-c3cccnc3)oc12
22 | 0.1 | 189 | 23.8 | > 5.3 | > 1000 | COc1ccc(OC)c2c1c(OC)cc1c(=O)cc(-c3c[nH]c4ncccc34)oc12
23 | 149 | 0.95 | 142 | > 1050 | > 1000 | COc1ccc(OC)c2c1c(OC)cc1c(=O)cc(-c3ccc4cc[nH]c4c3)oc12
24 | 11.8 | 0.84 | 9.9 | > 1190 | > 1000 | COc1ccc(OC)c2c1c(OC)cc1c(=O)cc(-c3cc(Cl)ccn3)oc12
25 | 11.6 | 1.8 | 20.9 | > 556 | > 1000 | COc1ccc(OC)c2c1c(OC)cc1c(=O)cc(-c3ccc4ncccc4c3)oc12
26 | 3.8 | 61.5 | 232 | > 16.3 | > 1000 | COc1ccc(OC)c2c1c(OC)cc1c(=O)cc(-c3ccnc(O)c3)oc12
27 | 58.5 | 0.46 | 26.9 | > 2170 | > 1000 | COc1ccc(OC)c2c1c(OC)cc1c(=O)cc(-c3ccnc(Br)c3)oc12
28 | 19 | 0.3 | 5.7 | 1160 | 349 | COc1ccc(OC)c2c1c(OC)cc1c(=O)cc(-c3cccc(Cl)n3)oc12
29 | 11.4 | 0.14 | 1.6 | 1490 | 208 | COc1ccc(OC)c2c1c(OC)cc1c(=O)cc(-c3ccc(Cl)cn3)oc12
30 | 11.1 | 6 | 66.6 | > 167 | > 1000 | COc1ccc(OC)c2c1c(OC)cc1c(=O)cc(-c3ccc(N)cn3)oc12
31 | 0.8 | 22.9 | 18.8 | 27.4 | 628 | COc1ccc(OC)c2c1c(OC)cc1c(=O)cc(-c3cncc(N)c3)oc12
32 | 11.6 | 0.87 | 10.1 | > 1150 | > 1000 | COc1ccc(OC)c2c1c(OC)cc1c(=O)cc(-c3cc4ccccc4o3)oc12
33 |  | > 1000 | 152 |  | > 1000 | COc1ccc(OC)c2c1c(OC)cc1c(=O)cc(-c3cccnc3O)oc12
34 | 62.9 | 2 | 126 | > 500 | > 1000 | COc1ccc(OC)c2c1c(OC)cc1c(=O)cc(-c3ccnnc3)oc12
35 |  | > 1000 | > 1000 |  | > 1000 | COc1ccc(OC)c2c1c(OC)cc1c(=O)cc(-c3cccc(N4CCN(C)CC4)c3)oc12
